In ChEMBL document CHEMBL1157912, “Impact of nature and length of linker incorporated in agonists on toll-like receptor 9-mediated immune responses” (J Med Chem, 2010):
Activity calls are given as the source filed them. The rule behind the calls is not given here.

Columns and labels:
[1] = target: T1, Toll-like receptor 9 (Mus musculus) (UniProt Q9EQU3); assay: Activation of mouse TLR9 expressed in HEK293 cells assessed as induction of NF-kappaB activity at 1 to 10 ug/ml after 18 hrs by SEAP assay; type: cell-based
T1 sequence (whole entry): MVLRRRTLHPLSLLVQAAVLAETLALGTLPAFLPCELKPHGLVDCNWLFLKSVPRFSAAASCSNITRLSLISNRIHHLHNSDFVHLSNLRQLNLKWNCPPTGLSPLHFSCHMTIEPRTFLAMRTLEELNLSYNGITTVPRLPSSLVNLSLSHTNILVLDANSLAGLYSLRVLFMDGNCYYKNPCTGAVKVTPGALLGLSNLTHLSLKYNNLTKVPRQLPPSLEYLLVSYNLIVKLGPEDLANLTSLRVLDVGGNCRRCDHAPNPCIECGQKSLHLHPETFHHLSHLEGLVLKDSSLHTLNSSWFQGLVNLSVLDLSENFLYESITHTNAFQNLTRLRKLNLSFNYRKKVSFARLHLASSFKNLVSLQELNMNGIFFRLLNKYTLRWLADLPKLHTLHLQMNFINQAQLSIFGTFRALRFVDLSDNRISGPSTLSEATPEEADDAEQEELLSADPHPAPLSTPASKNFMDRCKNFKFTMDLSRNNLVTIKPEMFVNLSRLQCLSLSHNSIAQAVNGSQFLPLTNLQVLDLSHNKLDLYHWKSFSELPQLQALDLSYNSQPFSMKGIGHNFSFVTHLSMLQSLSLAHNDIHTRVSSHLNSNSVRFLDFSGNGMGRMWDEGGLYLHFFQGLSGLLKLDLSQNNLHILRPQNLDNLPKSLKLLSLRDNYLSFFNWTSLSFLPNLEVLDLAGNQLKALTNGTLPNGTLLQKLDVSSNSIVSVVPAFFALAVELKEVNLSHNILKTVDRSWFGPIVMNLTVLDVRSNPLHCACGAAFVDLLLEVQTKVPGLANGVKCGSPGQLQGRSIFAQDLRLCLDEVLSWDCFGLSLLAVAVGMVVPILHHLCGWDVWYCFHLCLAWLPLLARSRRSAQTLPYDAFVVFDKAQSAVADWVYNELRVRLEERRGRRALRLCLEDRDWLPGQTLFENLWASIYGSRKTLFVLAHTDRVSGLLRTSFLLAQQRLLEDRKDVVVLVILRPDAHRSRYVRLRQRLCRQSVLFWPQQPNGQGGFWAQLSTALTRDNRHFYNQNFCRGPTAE
How it was run: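 HEK293 cells stably expressing mouse TLR9 were grown in DMEM with 10% heat-inactivated FBS. At 80% confluence they were transiently transfected with a SEAP reporter plasmid (100 ng/well, lipofectamine) for 6 h. Medium was then replaced and agonists were added for 18 h. Supernatant SEAP was read with QuantiBlue substrate at 620-645 nm. Results are expressed as fold NF-κB activity over PBS control.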

[2] = target: T2, Toll-like receptor 9 (Homo sapiens) (UniProt Q9NR96); assay: Induction of TLR9-mediated immune stimulation in human PBMC assessed as IL6 production at 2 ug/ml after 24 hrs by luminex multiplex assay (RVb = 0.01 ng/ml)
T2 sequence (whole entry): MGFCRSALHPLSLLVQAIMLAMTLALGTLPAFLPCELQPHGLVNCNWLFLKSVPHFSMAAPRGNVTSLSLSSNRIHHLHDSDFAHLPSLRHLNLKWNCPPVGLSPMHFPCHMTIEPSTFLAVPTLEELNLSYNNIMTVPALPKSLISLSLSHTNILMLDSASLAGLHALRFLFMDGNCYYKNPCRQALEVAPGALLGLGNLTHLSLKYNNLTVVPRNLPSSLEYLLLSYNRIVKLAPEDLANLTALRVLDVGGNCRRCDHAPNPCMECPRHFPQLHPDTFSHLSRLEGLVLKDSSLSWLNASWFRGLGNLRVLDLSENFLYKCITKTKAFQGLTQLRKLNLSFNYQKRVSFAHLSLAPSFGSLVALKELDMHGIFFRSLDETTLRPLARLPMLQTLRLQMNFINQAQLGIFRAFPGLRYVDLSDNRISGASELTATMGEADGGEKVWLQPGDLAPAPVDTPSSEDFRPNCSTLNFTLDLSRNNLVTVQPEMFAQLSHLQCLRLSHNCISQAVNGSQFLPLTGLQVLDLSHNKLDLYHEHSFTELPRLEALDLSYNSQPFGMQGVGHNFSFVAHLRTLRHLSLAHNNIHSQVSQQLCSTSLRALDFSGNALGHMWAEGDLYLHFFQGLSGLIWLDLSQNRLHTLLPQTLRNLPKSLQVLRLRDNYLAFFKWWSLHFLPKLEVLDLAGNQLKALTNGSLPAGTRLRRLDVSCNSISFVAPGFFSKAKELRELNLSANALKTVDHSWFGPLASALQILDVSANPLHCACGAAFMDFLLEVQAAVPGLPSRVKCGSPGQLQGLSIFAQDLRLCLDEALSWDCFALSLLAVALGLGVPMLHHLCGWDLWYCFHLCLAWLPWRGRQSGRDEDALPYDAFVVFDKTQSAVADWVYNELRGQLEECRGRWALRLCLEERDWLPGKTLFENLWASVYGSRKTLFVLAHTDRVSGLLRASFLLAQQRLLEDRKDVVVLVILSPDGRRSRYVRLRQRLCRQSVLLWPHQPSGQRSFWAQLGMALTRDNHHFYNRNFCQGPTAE

[3] = target: T2, Toll-like receptor 9 (Homo sapiens); assay: Induction of TLR9-mediated immune stimulation in human PBMC assessed as IP10 production at 10 ug/ml after 24 hrs by luminex multiplex assay (RVb = 0.00 ng/ml)
[4] = target: T2, Toll-like receptor 9 (Homo sapiens); assay: Induction of TLR9-mediated human B cell proliferation assessed as [3H]thymidine uptake at 2 to 10 ug/ml after 56 hrs by scintillation counting; type: cell-based
How it was run: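 B cells were purified from human PBMCs (healthy volunteers), about 1 × 10⁵ cells, and stimulated with various agonist concentrations for 56 h. Cells were then pulsed with 0.75 μCi [³H]-thymidine and harvested 16 h later. Incorporation was counted by scintillation and reported as cpm.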

Mus musculus = assay: Immunostimulatory activity in C57BL/6 mouse assessed as increase in serum IL12 level at 1 mg/kg, sc after 2 hrs by ELISA; type: functional, organism-based; parameters: dose 1 mg/kg
How it was run: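 Female C57BL/6 mice (n=3) received a single subcutaneous agonist dose of 1 mg/kg. Blood was taken by retro-orbital bleeding 2 h later, and serum IL-12 was measured by sandwich ELISA. Values are the mean of three mice ± SD.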

Cc1cn([C@H]2C[C@H](OCC(O)COP(=O)(S)O[C@H]3C[C@H](n4cc(C)c(=O)[nH]c4=O)O[C@@H]3COP(=O)(S)O[C@H]3[C@@H](O)[C@H](n4ccc(N)nc4=O)O[C@@H]3COP(=O)(S)O[C@H]3[C@@H](O)[C@H](n4cnc5c(N)ncnc54)O[C@@H]3COP(=O)(S)O[C@H]3[C@@H](O)[C@H](n4cnc5c(N)ncnc54)O[C@@H]3COP(=O)(S)O[C@H]3[C@@H](O)[C@H](n4ccc(N)nc4=O)O[C@@H]3COP(=O)(S)O[C@H]3[C@@H](O)[C@H](n4ccc(N)nc4=O)O[C@@H]3COP(=O)(S)O[C@H]3[C@@H](O)[C@H](n4cnc5c(N)ncnc54)O[C@@H]3COP(=O)(S)O[C@H]3[C@@H](O)[C@H](n4ccc(N)nc4=O)O[C@@H]3COP(=O)(S)O[C@H]3[C@@H](O)[C@H](n4cnc5c(N)ncnc54)O[C@@H]3COP(=O)(S)O[C@H]3[C@@H](O)[C@H](n4ccc(N)nc4=O)O[C@@H]3COP(=O)(S)O[C@H]3[C@@H](O)[C@H](n4cnc5c(N)ncnc54)O[C@@H]3CO)[C@@H](COP(=O)(S)O[C@H]3[C@@H](O)[C@H](n4ccc(N)nc4=O)O[C@@H]3COP(=O)(S)O[C@H]3[C@@H](O)[C@H](n4cnc5c(N)ncnc54)O[C@@H]3COP(=O)(S)O[C@H]3[C@@H](O)[C@H](n4cnc5c(N)ncnc54)O[C@@H]3COP(=O)(S)O[C@H]3[C@@H](O)[C@H](n4ccc(N)nc4=O)O[C@@H]3COP(=O)(S)O[C@H]3[C@@H](O)[C@H](n4ccc(N)nc4=O)O[C@@H]3COP(=O)(S)O[C@H]3[C@@H](O)[C@H](n4cnc5c(N)ncnc54)O[C@@H]3COP(=O)(S)O[C@H]3[C@@H](O)[C@H](n4ccc(N)nc4=O)O[C@@H]3COP(=O)(S)O[C@H]3[C@@H](O)[C@H](n4cnc5c(N)ncnc54)O[C@@H]3COP(=O)(S)O[C@H]3[C@@H](O)[C@H](n4ccc(N)nc4=O)O[C@@H]3COP(=O)(S)O[C@H]3[C@@H](O)[C@H](n4cnc5c(N)ncnc54)O[C@@H]3CO)O2)c(=O)[nH]c1=O (stereo not given in full)
Activity [1]: Active
Activity [2]: 0.02 ng/mL
Activity [3]: 0.02 ng/mL
Activity [4]: Active
Activity (Mus musculus): Active
